# According to ChEMBL document CHEMBL2040843, “Synthesis and in vitro stability of nucleoside 5'-phosphonate derivatives” (Eur J Med Chem, 2012):
# Calls of active or inactive are those of the source. No cut-off for these calls is given here.
# Experiments:
# Platelet = experiment: Induction of platelets aggregation in human platelet rich plasma at 10^-4 M after 3 mins by light transmission aggregometry analysis; assay type: functional, cell-free
# Outline: (§1)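 PRP from citrated whole blood (9:1) of healthy volunteers taken 2 h after an acetylsalicylic acid tablet; centrifuged 150g, 21 °C, 10 min. Pre-warmed PRP at 37 °C with test agent (10^-4 M) or vehicle; aggregation triggered with 10^-6 M ADP; shape change and aggregation followed 3 min by light transmission aggregometry.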
# [1] = Antiplatelet activity against human platelets assessed as inhibition of ADP-induced platelet aggregation at 10^-4 M after 3 mins by light transmission aggregometry analysis; assay type: functional; details: 0.05 h; outline: as §1
# Liver [2] = experiment: (§2) Metabolic stability in Wistar rat liver homogenates assessed as compound degradation at 50 uM after 6 hrs by HPLC analysis; assay type: ADME, tissue-based; details: tissue homogenate, 6 h, 50 µM
# Outline: (§3)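 Male Wistar rat liver washed in ice-cold saline, homogenized in 50 mM Tris-HCl pH 7.4 (4 mL/g); 2000 × g, 10 min, 4 °C supernatant stored −80 °C. Compound from 10^-2 M DMSO stock incubated at 50 μM final, 37 °C, up to 360 min; HPLC with external-standard peak areas. First-order kinetics from semilogarithmic plots; mean ± SD of three independent experiments.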
# Blood = experiment: (§4) Metabolic stability in human whole blood assessed as compound degradation after 6 hrs by HPLC analysis; assay type: ADME, tissue-based; details: blood, 6 h
# Outline: (§5)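 Compound from 10^-2 M DMSO stock incubated at 50 μM final in whole blood from healthy subjects (3 mL) at 37 °C for intervals up to 360 min. Remaining parent quantified by reversed-phase HPLC, peak areas against external standards; semilogarithmic regression for first-order kinetics; mean ± SD of three independent experiments.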
# [3] = Half life in Wistar rat liver homogenates at 50 uM by HPLC analysis; assay type: ADME, tissue-based; outline: as §3
# [4] = as §2; assay type: ADME, tissue-based; details: Wistar, liver homogenates, read-out: Drug degradation; outline: as §3
# [5] = as §4; assay type: ADME, tissue-based; details: whole blood, read-out: Drug degradation; outline: as §5
# Liver [6] = experiment: Drug degradation in Wistar rat liver homogenates assessed as increase in guanine formation by HPLC analysis; assay type: ADME, tissue-based; details: tissue homogenate
# Outline: (§6)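 Supernatant of male Wistar rat liver homogenate (Tris-HCl 50 mM, pH 7.4; 2000 × g) incubated at 37 °C with 50 μM compound up to 360 min. Guanine measured by RP18 HPLC, water/acetonitrile 99:1 with 0.01 M H3PO4, 0.8 mL/min, external-standard peak areas.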
# Liver [7] = experiment: Metabolic stability in Wistar rat liver homogenates assessed as increase in guanine formation by HPLC analysis; assay type: ADME, tissue-based; details: tissue homogenate; outline: as §6
Compound,Activity (Platelet),other results
Nc1ncnc2c1ncn2[C@@H]1O[C@H](COC(=O)CP(=O)(O)O)[C@@H](O)[C@H]1O [ADENOSINE PHOSPHONOACETIC ACID],inactive,inhibition at 100 µM [1]: ≤ 70%; Stability (Liver [2]): Stable; Stability (Blood): Stable
CC(C)C(=O)Nc1nc2c(ncn2[C@@H]2O[C@H](COC(=O)CP(=O)(O)O)[C@@H](O)[C@H]2O)c(=O)[nH]1,inactive,
CCOP(=O)(CC(=O)NC[C@H](CO)O[C@H](CO)n1cnc2c(N)ncnc21)OCC,inactive,
Nc1nc2c(ncn2[C@@H]2O[C@H](COC(=O)CP(=O)(O)O)[C@@H](O)[C@H]2O)c(=O)[nH]1,inactive,
CCOP(=O)(CC(=O)NC[C@H]1O[C@@H](n2cnc3c(=O)[nH]cnc32)[C@H](O)[C@@H]1O)OCC,inactive,
CCOP(=O)(CC(=O)OC[C@H]1O[C@@H](n2cnc3c(=O)[nH]c(NC(=O)C(C)C)nc32)[C@H](O)[C@@H]1O)OCC,inactive,
CCOP(=O)(CC(=O)OC[C@H]1O[C@@H](n2cnc3c(=O)[nH]cnc32)[C@H](O)[C@@H]1O)OCC,inactive,
CCOP(=O)(CC(=O)OC[C@H]1O[C@@H](n2c(SC)nc3c(N)ncnc32)[C@H](O)[C@@H]1O)OCC,inactive,
CCOP(=O)(CC(=O)OC[C@H]1O[C@@H](n2cnc3c(=O)[nH]c(N)nc32)[C@H](O)[C@@H]1O)OCC,inactive,"inhibition at 100 µM [1]: ≤ 70%; half-life at 50 µM [3]: 2.33 h; metabolised at 6 h, 50 µM [4]: 80%; metabolised at 6 h [5]: 20%; Drug degradation (Liver [6]): Active"
Nc1ncnc2c1ncn2[C@@H]1O[C@H](CNC(=O)CP(=O)(O)O)[C@@H](O)[C@H]1O,inactive,
O=C(CP(=O)(O)O)NC[C@H]1O[C@@H](n2cnc3c(=O)[nH]cnc32)[C@H](O)[C@@H]1O,inactive,
CCOP(=O)(CC(=O)NC[C@H]1O[C@@H](n2cnc3c(N)ncnc32)[C@H](O)[C@@H]1O)OCC,inactive,
Nc1nc2c(ncn2[C@@H]2O[C@H](CO)[C@@H](O)[C@H]2O)c(=O)[nH]1 [GUANOSINE],,half-life at 50 µM [3]: 0.00403 h; Stability (Liver [7]): Unstable
CCOP(=O)(CC(=O)OC[C@H](CO)O[C@H](CO)n1cnc2c(N)ncnc21)OCC,inactive,
CCOP(=O)(O)CC(=O)OCCOCn1cnc2c(N)ncnc21,inactive,inhibition at 100 µM [1]: ≤ 70%; Stability (Liver [2]): Stable; Stability (Blood): Stable
CCOP(=O)(CC(=O)OCCOCn1cnc2c(N)ncnc21)OCC,inactive,
CCOP(=O)(CC(=O)OC[C@H]1O[C@@H](n2cnc3c(N)ncnc32)[C@H](O)[C@@H]1O)OCC,inactive,
